Type in all cases: functional
For test [1], the system named is Streptococcus. Nature of the test: In vitro minimum inhibitory concentration against Streptococcus species; Range is 0.12-1 ug/mL.
In test [2] the test system is Enterococcus. Nature of the test: In vitro minimum inhibitory concentration against Enterococcus species; Range is 4-8 ug/mL.
Test [3] concerns Staphylococcus. Nature of the test: In vitro minimum inhibitory concentration against Staphylococcus species; Range is 1-4 ug/mL.
The test system of test [4] is Streptococcus. The test can be described thus: In vitro minimum inhibitory concentration against Streptococcus species.
Test [5] concerns Enterococcus. The test can be described thus: In vitro minimum inhibitory concentration against Enterococcus species; Range is 0.5-2 ug/mL.
The test system of test [6] is Enterococcus faecalis. Nature of the test: Effective dose of compound against Enterococcus faecalis (GC 6189) in mice. In outline:
(§1)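 Murine protection models against S. aureus Smith (GC 4543) and E. faecalis (GC 6189). Compounds dosed in D5W (5% dextrose in water); vancomycin dosed in saline. Five dosages, five mice per dosage level. ED50 in mg/kg reported as the pooled mean from at least three separate tests.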

Test [7] concerns Staphylococcus. Nature of the test: In vitro minimum inhibitory concentration against Staphylococcus species.
Test [8] deals with Staphylococcus aureus. Nature of the test: Effective dose of compound against […] Smith (GC 4543) in mice. In short, it runs like this:
as §1

The test system of test [9] is Streptococcus. Nature of the test: In vitro minimum inhibitory concentration against Streptococcus species; Range is 0.06-0.12 ug/mL.
The subject of test [10] is Staphylococcus. The test can be described thus: In vitro minimum inhibitory concentration against Staphylococcus species; Range is 1-2 ug/mL.
The subject of test [11] is Enterococcus. Nature of the test: In vitro minimum inhibitory concentration against Enterococcus species; Range is 0.5-4 ug/mL.
The subject of test [12] is Staphylococcus. The test can be described thus: In vitro minimum inhibitory concentration against Staphylococcus species; Range is 0.25-1 ug/mL.
Test [13] concerns Enterococcus. The test can be described thus: In vitro minimum inhibitory concentration against Enterococcus species; Range is 0.5-1 ug/mL.
The subject of test [14] is Enterococcus. The test can be described thus: In vitro minimum inhibitory concentration against Enterococcus species; Range is 0.12-0.25 ug/mL.
The test system of test [15] is Staphylococcus. The test can be described thus: In vitro minimum inhibitory concentration against Staphylococcus species; Range is 0.06-0.12 ug/mL.
Test [16] relates to Staphylococcus. The test can be described thus: In vitro minimum inhibitory concentration against Staphylococcus species; Range is 0.5-2 ug/mL.
For test [17], the system named is Streptococcus. Nature of the test: In vitro minimum inhibitory concentration against Streptococcus species; Range is 0.12-0.5 ug/mL.
Test [18] concerns Enterococcus. Nature of the test: In vitro minimum inhibitory concentration against Enterococcus species; Range is 0.5-128 ug/mL.
For test [19], the system named is Enterococcus. The test can be described thus: In vitro minimum inhibitory concentration against Enterococcus species (in vitro); Range is 1-2 ug/mL.
In test [20] the test system is Staphylococcus. Nature of the test: In vitro minimum inhibitory concentration against Staphylococcus species; Range is 0.5-1 ug/mL.
The test system of test [21] is Streptococcus. The test can be described thus: In vitro minimum inhibitory concentration against Streptococcus species; Range is 0.06-0.25 ug/mL.
The test system of test [22] is Enterococcus. Nature of the test: In vitro minimum inhibitory concentration against Enterococcus species; Range is 1-2 ug/mL.
Test [23] relates to Enterococcus. The test can be described thus: In vitro minimum inhibitory concentration against Enterococcus species; Range is 2-4 ug/mL.
For test [24], the system named is Streptococcus. The test can be described thus: In vitro minimum inhibitory concentration against Streptococcus species; Range is 0.12-0.25 ug/mL.
Test [25] relates to Enterococcus. Nature of the test: In vitro minimum inhibitory concentration against Enterococcus species.

Values after ≈ are worked out from the molar mass of the structure shown.

For the compound `C[C@@H](c1ccccc1)C1NC(=O)CNC(=O)[C@H](CO)NC(=O)[C@@H]([C@@H](O)[C@@H]2CN=C(N)N2[C@H]2O[C@H](CO)[C@@H](O)[C@H](O)[C@@H]2O)NC(=O)[C@H]([C@@H](O)[C@@H]2CN=C(N)N2)NC(=O)[C@@H](Cc2ccc(O[C@H]3O[C@H](CO)[C@@H](O[C@H]4O[C@@H]5COC6(CCCCC6)O[C@H]5[C@H](O)[C@@H]4O)[C@H](O)[C@@H]3O)cc2)NC1=O` (stereo not given in full), the MIC was determined as 1 µg/mL (≈ 0.727 µM) in test [1], 8 µg/mL (≈ 5.82 µM) in [2] and 4 µg/mL (≈ 2.91 µM) in test [3].

Consider `C[C@@H](c1ccccc1)C1NC(=O)CNC(=O)[C@H](CO)NC(=O)[C@@H]([C@@H](O)[C@@H]2CN=C(N)N2[C@H]2O[C@H](CO)[C@@H](O)[C@H](O)[C@@H]2O)NC(=O)[C@H]([C@@H](O)[C@@H]2CN=C(N)N2)NC(=O)[C@@H](Cc2ccc(O[C@H]3O[C@H](CO)[C@@H](O[C@H]4O[C@@H]5COC(C6CCCCC6)O[C@H]5[C@H](O)[C@@H]4O)[C@H](O)[C@@H]3O)cc2)NC1=O` (stereo not given in full), for which the MIC is no more than 0.12 µg/mL in test [4], 2 µg/mL (≈ 1.44 µM) in test [5] and 1 µg/mL (≈ 0.72 µM) in test [7]. The ED50 in test [6] stood at 0.19 mg/kg; in test [8] it was 0.07 mg/kg.

In the case of `NC1=NC[C@@H]([C@H](O)[C@@H]2NC(=O)[C@@H](Cc3ccc(O[C@H]4O[C@H](CO)[C@@H](O[C@H]5O[C@@H]6COC(Cc7ccccc7)O[C@H]6[C@H](O)[C@@H]5O)[C@H](O)[C@@H]4O)cc3)NC(=O)C(CC3CCCCC3)NC(=O)CNC(=O)[C@H](CO)NC(=O)[C@@H]([C@@H](O)[C@@H]3CN=C(N)N3[C@H]3O[C@H](CO)[C@@H](O)[C@H](O)[C@@H]3O)NC2=O)N1` (stereo not given in full), the MIC was no more than 0.12 µg/mL in test [9], 2 µg/mL (≈ 1.44 µM) in test [10] and 4 µg/mL (≈ 2.88 µM) in test [11].

`C[C@@H](c1ccccc1)C1NC(=O)CNC(=O)[C@H](CO)NC(=O)[C@@H]([C@@H](O)[C@@H]2CN=C(N)N2[C@H]2O[C@H](CO)[C@@H](O)[C@H](O)[C@@H]2O)NC(=O)[C@H]([C@@H](O)[C@@H]2CN=C(N)N2)NC(=O)[C@@H](Cc2ccc(O[C@H]3O[C@H](CO)[C@@H](O[C@H]4O[C@@H]5COC6(O[C@H]5[C@H](O)[C@@H]4O)C4CC5CC(C4)CC6C5)[C@H](O)[C@@H]3O)cc2)NC1=O` (stereo not given in full): the MIC in test [4] is no more than 0.06 µg/mL; in test [12], 1 µg/mL (≈ 0.701 µM); in test [13] it was 1 µg/mL (≈ 0.701 µM). Moreover, the values for the ED50 in [6] and in [8] were 1.8 mg/kg and 0.04 mg/kg, respectively.

Regarding `NC1=NC[C@@H]([C@H](O)[C@@H]2NC(=O)[C@@H](Cc3ccc(O[C@H]4O[C@H](CO)[C@@H](O[C@H]5O[C@@H]6COC7(O[C@H]6[C@H](O)[C@@H]5O)C5CC6CC(C5)CC7C6)[C@H](O)[C@@H]4O)cc3)NC(=O)C(CC3CCCCC3)NC(=O)CNC(=O)[C@H](CO)NC(=O)[C@@H]([C@@H](O)[C@@H]3CN=C(N)N3[C@H]3O[C@H](CO)[C@@H](O)[C@H](O)[C@@H]3O)NC2=O)N1` (stereo not given in full), the MIC is no more than 0.06 µg/mL in test [4]; 1 µg/mL (≈ 0.704 µM) in test [12]; 2 µg/mL (≈ 1.41 µM) in test [5]; no more than 0.12 µg/mL in test [9]; 0.25 µg/mL (≈ 0.176 µM) in test [14]; no more than 0.12 µg/mL in test [15]. For the same compound, the ED50 in test [6] was found to be 0.39 mg/kg; in [8], 0.08 mg/kg.

`C[C@@H](c1ccccc1)C1NC(=O)CNC(=O)[C@H](CO)NC(=O)[C@@H]([C@@H](O)[C@@H]2CN=C(N)N2[C@H]2O[C@H](CO)[C@@H](O)[C@H](O)[C@@H]2O)NC(=O)[C@H]([C@@H](O)[C@@H]2CN=C(N)N2)NC(=O)[C@@H](Cc2ccc(O[C@H]3O[C@H](CO)[C@@H](O[C@H]4O[C@@H]5COC6(O[C@H]5[C@H](O)[C@@H]4O)C4CCCC6CCC4)[C@H](O)[C@@H]3O)cc2)NC1=O` (stereo not given in full): the figures for the MIC in test [4], in test [2] and in test [3] were no more than 0.06 µg/mL, 8 µg/mL (≈ 5.65 µM) and 4 µg/mL (≈ 2.83 µM), respectively.

For `CN[C@H](CC(C)C)C(=O)N[C@H]1C(=O)N[C@@H](CC(N)=O)C(=O)N[C@H]2C(=O)N[C@H]3C(=O)N[C@H](C(=O)N[C@H](C(=O)O)c4cc(O)cc(O)c4-c4cc3ccc4O)[C@H](O)c3ccc(c(Cl)c3)Oc3cc2cc(c3O[C@@H]2O[C@H](CO)[C@@H](O)[C@H](O)[C@H]2O[C@H]2C[C@](C)(N)[C@H](O)[C@H](C)O2)Oc2ccc(cc2Cl)[C@H]1O` [VANCOMYCIN], the MIC in test [16] was less than 2 µg/mL; in test [17] it was no more than 0.5 µg/mL; in test [18], 128 µg/mL (≈ 88.3 µM). For the same compound, the ED50 in test [6] was greater than 32 mg/kg; in test [8], 1 mg/kg.

Take `CCCCCC1OC[C@H]2O[C@H](O[C@H]3[C@H](O)[C@H](O)[C@@H](Oc4ccc(C[C@H]5NC(=O)C([C@@H](C)c6ccccc6)NC(=O)CNC(=O)[C@H](CO)NC(=O)[C@@H]([C@@H](O)[C@@H]6CN=C(N)N6[C@H]6O[C@H](CO)[C@@H](O)[C@H](O)[C@@H]6O)NC(=O)[C@H]([C@@H](O)[C@@H]6CN=C(N)N6)NC5=O)cc4)O[C@@H]3CO)[C@@H](O)[C@@H](O)[C@@H]2O1` (stereo not given in full): the MIC in test [4] is no more than 0.5 µg/mL; in test [19], 2 µg/mL (≈ 1.45 µM); in test [20], no more than 1 µg/mL.

`C[C@@H](c1ccccc1)C1NC(=O)CNC(=O)[C@H](CO)NC(=O)[C@@H]([C@@H](O)[C@@H]2CN=C(N)N2[C@H]2O[C@H](CO)[C@@H](O)[C@H](O)[C@@H]2O)NC(=O)[C@H]([C@@H](O)[C@@H]2CN=C(N)N2)NC(=O)[C@@H](Cc2ccc(O[C@H]3O[C@H](CO)[C@@H](O[C@H]4O[C@@H]5COC(Cc6ccccc6)O[C@H]5[C@H](O)[C@@H]4O)[C@H](O)[C@@H]3O)cc2)NC1=O` (stereo not given in full): the MIC in test [21] was no more than 0.25 µg/mL; in test [22], 2 µg/mL (≈ 1.43 µM); in [7] it was 2 µg/mL (≈ 1.43 µM). Moreover, the ED50 was found to be 1.04 mg/kg in test [6] and 0.23 mg/kg in [8].

Regarding `C[C@@H](c1ccccc1)C1NC(=O)CNC(=O)[C@H](CO)NC(=O)[C@@H]([C@@H](O)[C@@H]2CN=C(N)N2[C@H]2O[C@H](CO)[C@@H](O)[C@H](O)[C@@H]2O)NC(=O)[C@H]([C@@H](O)[C@@H]2CN=C(N)N2)NC(=O)[C@@H](Cc2ccc(O[C@H]3O[C@H](CO)[C@@H](O[C@H]4O[C@@H]5COC(c6ccccc6)O[C@H]5[C@H](O)[C@@H]4O)[C@H](O)[C@@H]3O)cc2)NC1=O` (stereo not given in full), the MIC in [16] is 2 µg/mL (≈ 1.45 µM); in test [23] it was 4 µg/mL (≈ 2.89 µM); in test [24], no more than 0.25 µg/mL. For the same compound, the figures for the ED50 in test [6] and in test [8] were 0.39 mg/kg and 0.19 mg/kg, respectively.

As to `C[C@@H](c1ccccc1)C1NC(=O)CNC(=O)[C@H](CO)NC(=O)[C@@H]([C@@H](O)[C@@H]2CN=C(N)N2[C@H]2O[C@H](CO)[C@@H](O)[C@H](O)[C@@H]2O)NC(=O)[C@H]([C@@H](O)[C@@H]2CN=C(N)N2)NC(=O)[C@@H](Cc2ccc(O[C@H]3O[C@H](CO)[C@@H](O[C@H]4O[C@H](CO)[C@@H](O)[C@H](O)[C@@H]4O)[C@H](O)[C@@H]3O)cc2)NC1=O` (stereo not given in full), the MIC in test [4] was greater than 32 µg/mL; in test [7], 128 µg/mL (≈ 98.8 µM); in test [25] it was greater than 128 µg/mL. In [8], this compound registered an ED50 of 20 mg/kg.

As for `NC1=NC[C@@H]([C@H](O)[C@@H]2NC(=O)[C@@H](Cc3ccc(O[C@H]4O[C@H](CO)[C@@H](O[C@H]5O[C@@H]6COC(c7ccccc7)O[C@H]6[C@H](O)[C@@H]5O)[C@H](O)[C@@H]4O)cc3)NC(=O)C(CC3CCCCC3)NC(=O)CNC(=O)[C@H](CO)NC(=O)[C@@H]([C@@H](O)[C@@H]3CN=C(N)N3[C@H]3O[C@H](CO)[C@@H](O)[C@H](O)[C@@H]3O)NC2=O)N1` (stereo not given in full), the results for the MIC in test [16], in test [4] and in test [23] were 2 µg/mL (≈ 1.45 µM), no more than 0.12 µg/mL and 4 µg/mL (≈ 2.91 µM), respectively.

Take `C[C@@H](c1ccccc1)C1NC(=O)CNC(=O)[C@H](CO)NC(=O)[C@@H]([C@@H](O)[C@@H]2CN=C(N)N2[C@H]2O[C@H](CO)[C@@H](O)[C@H](O)[C@@H]2O)NC(=O)[C@H]([C@@H](O)[C@@H]2CN=C(N)N2)NC(=O)[C@@H](Cc2ccc(O[C@H]3O[C@H](CO)[C@@H](O[C@H]4O[C@@H]5COC(CC6CCCCC6)O[C@H]5[C@H](O)[C@@H]4O)[C@H](O)[C@@H]3O)cc2)NC1=O` (stereo not given in full): the minimal inhibitory concentration (MIC) was 4 µg/mL (≈ 2.85 µM) in test [23], no more than 0.12 µg/mL in test [9] and 2 µg/mL (≈ 1.43 µM) in [10].
